Reference: ChEMBL document CHEMBL3227981, “Studies on biologically active nucleosides and nucleotides. 5. Synthesis and antitumor activity of some 2,2'-anhydro-1-(3',5'-di-O-acyl-beta-D-arabinofuranosyl)cytosine salts and 2,2'-anhydro-1-(3'-O-acyl-beta-D-arabinofuranoxyl)cytosine 5'-phosphates” (J Med Chem, 1979)

How the values were obtained:
L1210 [1] = assay: Antitumor activity against mouse L1210 cells allografted in BDF1 mouse assessed as increase of host life span at 100 mg/kg, ip qd for 5 days; format: functional; conditions: route intraperitoneal
In short: (§1)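 BDF1 mice were given 1×10^5 L1210 cells ip. Compound was dissolved or suspended in 0.9% NaCl with 0.1% HCO-60 and given ip daily for 5 days, starting 24 h after inoculation. Groups had 6–10 mice. ILS = (T/C − 1) × 100, from mean survival time of treated versus control mice, observed over 60 days.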

L1210 [2] = assay: Antitumor activity against mouse L1210 cells allografted in BDF1 mouse assessed as increase of host life span at 25 mg/kg, ip qd for 5 days; format: functional; conditions: route intraperitoneal; in short: as §1
[3] = Toxicity in ip dosed ICR mouse up to 3 weeks; format: organism-based; conditions: in vivo
In short: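 Maximum tolerated dose was set from a single ip injection into three female ICR mice weighing 20–21 g, followed by 3 weeks of observation.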

L1210 [4] = assay: Antitumor activity against mouse L1210 cells allografted in BDF1 mouse assessed as increase of host life span at 6.25 mg/kg, ip qd for 5 days; format: functional; conditions: route intraperitoneal; in short: as §1
L1210 [5] = assay: Antitumor activity against mouse L1210 cells allografted in BDF1 mouse assessed as increase of host life span at 100 mg/kg, po qd for 5 days; format: functional
In short: (§2)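 L1210 cells (1×10^5) were implanted ip in BDF1 mice. Oral dosing began 24 h later and ran once daily for 5 days, with compound in 0.9% saline containing 0.1% HCO-60 as solution or suspension. Six to ten mice per group. Percent ILS was (T/C − 1) × 100 on mean survival time, with a 30-day observation period.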

L1210 [6] = assay: Antitumor activity against mouse L1210 cells allografted in BDF1 mouse assessed as increase of host life span at 200 mg/kg, po qd for 5 days; format: functional; in short: as §2

Row | SMILES | Activity (L1210 [1]) [%] | Activity (L1210 [2]) [%] | MTD at 504 h [3] [mg/kg] | Activity (L1210 [4]) [%] | Activity (L1210 [5]) [%] | Activity (L1210 [6]) [%]
1 | CCOCCC(=O)OC[C@H]1O[C@@H]2[C@H](Oc3nc(=N)ccn32)[C@@H]1OC(=O)CCOCC.Cl | 57.5 | 15.4 | – | – | – | –
2 | CCCCCCCOCCC(=O)OC[C@H]1O[C@@H]2[C@H](Oc3nc(=N)ccn32)[C@@H]1OC(=O)CCOCCCCCCC.Cl | – | 28.2 | 100 | – | – | –
3 | CCCCCCCCCCCCOCCC(=O)OC[C@H]1O[C@@H]2[C@H](Oc3nc(=N)ccn32)[C@@H]1OC(=O)CCOCCCCCCCCCCCC.Cl | >595 | 118 | 500 | 30.8 | – | –
4 | Cl.N=c1ccn2c(n1)O[C@@H]1[C@H](OC(=O)CCNC(=O)c3ccccc3)[C@@H](COC(=O)CCNC(=O)c3ccccc3)O[C@H]12 | 32.1 | 2.6 | – | – | – | –
5 | CCCC(=O)NCCCCCCCCCCC(=O)OC[C@H]1O[C@@H]2[C@H](Oc3nc(=N)ccn32)[C@@H]1OC(=O)CCCCCCCCCCNC(=O)CCC.Cl | 92.3 | 51.3 | 500 | 20.5 | – | –
6 | F[B-](F)(F)F.[NH2+]=c1ccn2c(n1)O[C@@H]1[C@H](OC(=O)CCCCCCCCCCNC(=O)c3ccccc3)[C@@H](COC(=O)CCCCCCCCCCNC(=O)c3ccccc3)O[C@H]12 | >292.3 | 100 | 500 | 38.5 | – | –
7 | Cc1ccc(S(=O)(=O)NCCC(=O)OC[C@H]2O[C@@H]3[C@H](Oc4nc(=[NH2+])ccn43)[C@@H]2OC(=O)CCNS(=O)(=O)c2ccc(C)cc2)cc1.F[B-](F)(F)F | 47.5 | 15 | – | – | – | –
8 | Cc1ccc(S(=O)(=O)NCCCCCCCCCCC(=O)OC[C@H]2O[C@@H]3[C@H](Oc4nc(=[NH2+])ccn43)[C@@H]2OC(=O)CCCCCCCCCCNS(=O)(=O)c2ccc(C)cc2)cc1.F[B-](F)(F)F | 140 | 90 | 500 | 12.5 | – | –
9 | F[B-](F)(F)F.[NH2+]=c1ccn2c(n1)O[C@@H]1[C@H](OC(=O)CCN3C(=O)c4ccccc4C3=O)[C@@H](COC(=O)CCN3C(=O)c4ccccc4C3=O)O[C@H]12 | 39.7 | 2.6 | – | – | – | –
10 | F[B-](F)(F)F.[NH2+]=c1ccn2c(n1)O[C@@H]1[C@H](OC(=O)CCCCCN3C(=O)c4ccccc4C3=O)[C@@H](COC(=O)CCCCCN3C(=O)c4ccccc4C3=O)O[C@H]12 | 60.3 | 23.1 | 300 | – | – | –
11 | F[B-](F)(F)F.[NH2+]=c1ccn2c(n1)O[C@@H]1[C@H](OC(=O)CCCCCCCCCCN3C(=O)c4ccccc4C3=O)[C@@H](COC(=O)CCCCCCCCCCN3C(=O)c4ccccc4C3=O)O[C@H]12 | >510.3 | 76.9 | 500 | 23.1 | – | –
12 | CCOC(=O)CCC(=O)OC[C@H]1O[C@@H]2[C@H](Oc3nc(=N)ccn32)[C@@H]1OC(=O)CCC(=O)OCC.Cl | 35.4 | 12.4 | > 1000 | – | 21.6 | –
13 | CCOC(=O)CCCCCCCCCCCCCCC(=O)OC[C@H]1O[C@@H]2[C@H](Oc3nc(=N)ccn32)[C@@H]1OC(=O)CCCCCCCCCCCCCCC(=O)OCC.Cl | 37.3 | 10.7 | – | – | 6.7 | –
14 | C=CCCCCCCCCC(=O)OC[C@H]1O[C@@H]2[C@H](Oc3nc(=N)ccn32)[C@@H]1OC(=O)CCCCCCCCC=C.Cl | 97.5 | 51.3 | 300 | 17.9 | – | –
15 | F[B-](F)(F)F.[NH2+]=c1ccn2c(n1)O[C@@H]1[C@H](OC(=O)CCCl)[C@@H](COC(=O)CCCl)O[C@H]12 | – | – | – | – | 9 | 38.5
16 | Cl.N=c1ccn2c(n1)O[C@@H]1[C@H](OC(=O)CCCCCCCCCCBr)[C@@H](COC(=O)CCCCCCCCCCBr)O[C@H]12 | 145.9 | 61.5 | 300 | 12.8 | – | –
17 | Cc1ccc(C(=O)OC[C@H]2O[C@@H]3[C@H](Oc4nc(=N)ccn43)[C@@H]2OC(=O)c2ccc(C)cc2)cc1.Cl | 81.3 | 37.3 | 750 | – | 14.7 | 30.7
18 | CCOc1ccc(C(=O)OC[C@H]2O[C@@H]3[C@H](Oc4nc(=N)ccn43)[C@@H]2OC(=O)c2ccc(OCC)cc2)cc1.Cl | 67.5 | 33.3 | 500 | – | – | –
19 | CCCCCCCCOc1ccc(C(=O)OC[C@H]2O[C@@H]3[C@H](Oc4nc(=N)ccn43)[C@@H]2OC(=O)c2ccc(OCCCCCCCC)cc2)cc1.Cl | 12.8 | – | 300 | – | – | –
20 | Cl.N=c1ccn2c(n1)O[C@@H]1[C@H](OC(=O)c3ccccc3Cl)[C@@H](COC(=O)c3ccccc3Cl)O[C@H]12 | – | 25.6 | < 300 | – | – | 28.2
21 | Cl.N=c1ccn2c(n1)O[C@@H]1[C@H](OC(=O)c3cccc(Cl)c3)[C@@H](COC(=O)c3cccc(Cl)c3)O[C@H]12 | – | 28.2 | < 300 | – | – | 38.5
22 | Cl.N=c1ccn2c(n1)O[C@@H]1[C@H](OC(=O)c3ccc(Cl)cc3)[C@@H](COC(=O)c3ccc(Cl)cc3)O[C@H]12 | 105.1 | 31.3 | 750 | – | – | 21.8
23 | Cl.N=c1ccn2c(n1)O[C@@H]1[C@H](OC(=O)c3ccc(F)cc3)[C@@H](COC(=O)c3ccc(F)cc3)O[C@H]12 | 47.4 | 10 | 500 | – | – | 38.5
24 | F[B-](F)(F)F.[NH2+]=c1ccn2c(n1)O[C@@H]1[C@H](OC(=O)c3cccc4ccccc34)[C@@H](COC(=O)c3cccc4ccccc34)O[C@H]12 | 82.1 | 35.5 | 500 | – | – | –
25 | Cl.N=c1ccn2c(n1)O[C@@H]1[C@H](OC(=O)/C=C/c3ccco3)[C@@H](COC(=O)/C=C/c3ccco3)O[C@H]12 | 54.7 | 20 | 300 | – | 20 | 26.7
26 | CC(C)(C)C(=O)O[C@H]1[C@H]2Oc3nc(=N)ccn3[C@@H]2O[C@@H]1COC(=O)CCCCCCC(=O)OC[C@H]1O[C@@H]2[C@H](Oc3nc(=N)ccn32)[C@@H]1OC(=O)C(C)(C)C.Cl | – | 25 | < 300 | – | – | 41
27 | CC(=O)O[C@H]1[C@H]2Oc3nc(=N)ccn3[C@@H]2O[C@@H]1COP(=O)(O)O | 57.3 | 30.7 | > 1500 | – | 13.3 | 46.9
28 | CCCCCCCC(=O)O[C@H]1[C@H]2Oc3nc(=N)ccn3[C@@H]2O[C@@H]1COP(=O)(O)O | 76 | 50.7 | 500 | 6.3 | – | 50.7
29 | CCCCCCCCCCCCCCCC(=O)O[C@H]1[C@H]2Oc3nc(=N)ccn3[C@@H]2O[C@@H]1COP(=O)(O)O | >441.1 | 116.4 | 500 | 27.4 | – | 43
